Results: ChEMBL document CHEMBL1287664, “Synthesis and biological analysis of prostate-specific membrane antigen-targeted anticancer prodrugs” (J Med Chem, 2010)
The source made the active and inactive calls. The rule behind the calls is not given here.

What was measured:
LNCaP [1] = test: Cytotoxicity against human LNCAP cells at 100 pM to 1 uM; type: functional, cell-based
Procedure, shortened: (§1)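 LNCaP cells (RPMI 1640, 10% heat-inactivated FBS) were seeded at 50000 cells/well and grown 48 h to monolayers. They were pulsed 2 h at 37 °C with drug (free drugs in DMSO; conjugates in saline, ± 100-fold excess PMPA), then chased 66 h drug-free. Cells were labelled 4 h with [3H]-thymidine, TCA-precipitated, NaOH-solubilised and scintillation-counted. IC50 came from % incorporation vs log concentration.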

LNCaP [2] = test: Cytotoxicity against human LNCAP cells; type: functional, cell-based; procedure, shortened: as §1
LNCaP [3] = test: Cytotoxicity against human LNCAP cells after 2 hrs by [3H]thymidine incorporation assay; type: functional, cell-based
Procedure, shortened: (§2)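 LNCaP cells were seeded at 50000 cells/well and grown to monolayers over 48 h. They were exposed to increasing drug concentrations for 2 h at 37 °C, then kept in drug-free medium for 66 h. [3H]-thymidine (1 mCi/mL) was added for 4 h. Cells were TCA-precipitated (5%, 10 min), dissolved in 0.25 N NaOH and scintillation-counted. IC50 came from % incorporation versus log concentration.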

LNCaP [4] = test: Cytotoxicity against human LNCAP cells at 100 pM to 1 uM after 2 hrs by [3H]thymidine incorporation assay; type: functional, cell-based; procedure, shortened: as §2
[5] = biological target: Glutamate carboxypeptidase 2 (Homo sapiens) (UniProt Q04609); test: Displacement of DUPA-99mTc from human prostate-specific membrane antigen in LNCaP cells assessed as relative binding affinity after 2 hrs at 37 degC; type: cell-based
Sequence of Glutamate carboxypeptidase 2 (Homo sapiens) (Q04609 whole entry, looked up): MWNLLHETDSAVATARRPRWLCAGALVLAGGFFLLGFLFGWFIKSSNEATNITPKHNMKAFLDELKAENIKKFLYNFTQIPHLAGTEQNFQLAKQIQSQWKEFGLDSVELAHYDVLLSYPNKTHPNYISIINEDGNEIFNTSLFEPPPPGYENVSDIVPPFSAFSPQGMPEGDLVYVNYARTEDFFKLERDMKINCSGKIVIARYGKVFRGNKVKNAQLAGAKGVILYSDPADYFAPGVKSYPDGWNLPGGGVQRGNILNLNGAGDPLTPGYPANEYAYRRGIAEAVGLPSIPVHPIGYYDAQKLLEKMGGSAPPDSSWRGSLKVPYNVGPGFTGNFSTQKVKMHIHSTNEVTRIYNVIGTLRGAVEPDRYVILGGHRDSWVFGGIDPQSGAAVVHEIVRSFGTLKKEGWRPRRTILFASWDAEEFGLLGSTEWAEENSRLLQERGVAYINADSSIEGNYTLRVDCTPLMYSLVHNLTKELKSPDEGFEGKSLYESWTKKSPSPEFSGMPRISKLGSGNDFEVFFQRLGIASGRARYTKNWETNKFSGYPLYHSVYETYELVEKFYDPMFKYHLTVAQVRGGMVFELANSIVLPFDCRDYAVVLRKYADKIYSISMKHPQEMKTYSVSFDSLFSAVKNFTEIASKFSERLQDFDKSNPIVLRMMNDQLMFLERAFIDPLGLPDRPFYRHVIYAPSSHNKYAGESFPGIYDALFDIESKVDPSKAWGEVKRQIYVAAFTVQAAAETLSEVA

LNCaP [6] = test: Cytotoxicity against human LNCAP cells after 2 hrs by [3H]thymidine incorporation assay in presence of 100-fold […]; type: functional, cell-based
Procedure, shortened: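 LNCaP monolayers (50000 cells/well, 48 h) received 100-fold excess PMPA to block PSMA sites before the saline-dissolved DUPA conjugate was added. Exposure was 2 h at 37 °C, followed by 66 h in drug-free medium. Viability was read as [3H]-thymidine incorporation (1 mCi/mL, 4 h), TCA-precipitated and scintillation-counted. IC50 came from incorporation versus log concentration.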

SMILES: OCCC#Cc1nc(-c2ccc(F)cc2)c(-c2ccncc2)n1CCCc1ccccc1
- Activity (LNCaP [1]): inactive

SMILES: CC(=O)O[C@H]1C(=O)[C@@]2(C)[C@H]([C@H](OC(=O)c3ccccc3)[C@]3(O)C[C@H](OC(=O)[C@H](O)[C@@H](NC(=O)c4ccccc4)c4ccccc4)C(C)=C1C3(C)C)[C@]1(OC(C)=O)CO[C@@H]1C[C@@H]2O [PACLITAXEL]
- IC50 (LNCaP [2]; Homo sapiens, LNCaP): 22.3 nM

SMILES: CC[C@H](C)[C@H](NC(=O)[C@H]1CCCCN1C)C(=O)N(COC(=O)CC(C)C)[C@H](C[C@@H](OC(C)=O)c1nc(C(=O)N[C@@H](Cc2ccc(C)cc2)C[C@H](C)C(=O)NNC(=O)OCCSSC[C@@H](NC(=O)[C@H](Cc2ccccc2)NC(=O)[C@H](CC(=O)O)NC(=O)CC[C@H](NC(=O)CC[C@H](NC(=O)N[C@@H](CCC(=O)O)C(=O)O)C(=O)O)C(=O)O)C(=O)O)cs1)C(C)C
- IC50 (LNCaP [3]): 5 nM

SMILES: CC[C@]1(O)C[C@@H]2CN(CCc3c([nH]c4ccccc34)[C@@](C(=O)OC)(c3cc4c(cc3OC)N(C)[C@H]3[C@@](O)(C(N)=O)[C@H](O)[C@]5(CC)C=CCN6CC[C@]43[C@@H]65)C2)C1 [VINDESINE]
- IC50 (LNCaP [2]; Homo sapiens, LNCaP): 9.5 nM

SMILES: CC[C@]1(O)C[C@@H]2CN(CCc3c([nH]c4ccccc34)[C@@](C(=O)OC)(c3cc4c(cc3OC)N(C)[C@H]3[C@@](O)(C(=O)NN)[C@H](O)[C@]5(CC)C=CCN6CC[C@]43[C@@H]65)C2)C1 [DESACETYLVINBLASTINEHYDRAZIDE]
- IC50 (LNCaP [2]; Homo sapiens, LNCaP): 12.2 nM

SMILES: C=C1[C@@H]2CCC3[C@@](CC[C@@H]4[C@H](C(=O)O)C[C@@H](O[C@@H]5O[C@H](CO)[C@@H](OS(=O)(=O)O)[C@H](OS(=O)(=O)O)[C@H]5OC(=O)CC(C)C)C[C@@]34C)(C2)[C@@H]1O (some centres undefined)
- Activity (LNCaP [1]): inactive

SMILES: CC1=C[C@H]2O[C@@H]3C[C@H]4OC(=O)/C=C\C=C\C(=O)OCC[C@@H](C)[C@H](O)C(=O)OC[C@@]2(CC1)[C@]4(C)[C@]31CO1 [VERRUCARIN A]
- IC50 (LNCaP [2]; lncap): 3.3 nM

SMILES: C[C@]12C=CC(=O)C=C1CC[C@@H]1[C@@H]2[C@@H](O)C[C@@]2(C)[C@H]1CC[C@]2(O)C(=O)CO
- Activity (LNCaP [1]): inactive

SMILES: CC[C@@]1(O)C(=O)OCc2c1cc1n(c2=O)Cc2cc3ccccc3nc2-1
- Activity (LNCaP [1]): inactive

SMILES: CC1=C[C@H]2O[C@@H]3C[C@H]4OC(=O)/C=C/C=C/C(=O)OCC[C@@H](C)[C@H](OC(=O)OCCSSC[C@H](NC(=O)[C@H](CC(=O)O)NC(=O)[C@@H](N)CNC(=O)[C@H](Cc5ccccc5)NC(=O)[C@H](Cc5ccccc5)NC(=O)CCCCCCNC(=O)CC[C@H](NC(=O)N[C@H](CCC(=O)O)C(=O)O)C(=O)O)C(=O)O)C(=O)OC[C@@]2(CC1)[C@]4(C)[C@]31CO1
- Activity (LNCaP [4]): inactive
- RBA [5]: 34%

SMILES: C[S+]([O-])c1ccc(-c2nc(-c3ccc(F)cc3)c(-c3ccncc3)[nH]2)cc1 (centres undefined)
- Activity (LNCaP [1]): inactive

SMILES: CO[C@@H]1C[C@@H](C[C@H]2CC[C@H](C)[C@H]([C@@H](C)C(=O)O)O2)O[C@]2(O[C@](C)([C@H]3CC[C@@](C)([C@@H]4O[C@@H]([C@H]5O[C@@](O)(CO)[C@H](C)C[C@@H]5C)C[C@@H]4C)O3)C[C@H]2C)[C@@H]1C
- Activity (LNCaP [1]): inactive

SMILES: COC[C@H]1OC(=O)c2coc3c2[C@@]1(C)C1=C(C3=O)[C@@H]2CCC(=O)[C@@]2(C)C[C@H]1OC(C)=O
- Activity (LNCaP [1]): inactive

SMILES: CC[C@H](C)[C@H](NC(=O)[C@H]1CCCCN1C)C(=O)N(COC(=O)CC(C)C)[C@H](C[C@@H](OC(C)=O)c1nc(C(=O)N[C@@H](Cc2ccc(C)cc2)C[C@H](C)C(=O)NNC(=O)OCCSSC[C@H](NC(=O)[C@H](Cc2ccccc2)NC(=O)[C@H](Cc2ccccc2)NC(=O)CCCCCCCNC(=O)CC[C@H](NC(=O)N[C@H](CCC(=O)O)C(=O)O)C(=O)O)C(=O)O)cs1)C(C)C
- IC50 (LNCaP [3]): 24 nM

SMILES: COc1cccc2c1C(=O)c1c(O)c3c(c(O)c1C2=O)C[C@@](O)(C(=O)CO)C[C@@H]3O[C@H]1C[C@H](N)[C@H](O)[C@H](C)O1 [DOXORUBICIN]
- IC50 (LNCaP [2]; Homo sapiens, LNCaP): 77.6 nM

SMILES: CC[C@H](C)[C@H](NC(=O)[C@H]1CCCCN1C)C(=O)N(COC(=O)CC(C)C)[C@H](C[C@@H](OC(C)=O)c1nc(C(=O)N[C@@H](Cc2ccc(C)cc2)C[C@H](C)C(=O)O)cs1)C(C)C [TUBULYSIN]
- IC50 (LNCaP [2]; Homo sapiens, LNCaP): 2.5 nM

SMILES: CC[C@H](C)[C@H](NC(=O)[C@H]1CCCCN1C)C(=O)N(COC(=O)CC(C)C)[C@H](C[C@@H](OC(C)=O)c1nc(C(=O)N[C@@H](Cc2ccc(C)cc2)C[C@H](C)C(=O)NNC(=O)OCCSSC[C@H](NC(=O)[C@H](CC(=O)O)NC(=O)[C@@H](N)CNC(=O)[C@H](Cc2ccccc2)NC(=O)[C@H](Cc2ccccc2)NC(=O)CCCCCCNC(=O)CC[C@H](NC(=O)N[C@H](CCC(=O)O)C(=O)O)C(=O)O)C(=O)O)cs1)C(C)C
- IC50 (LNCaP [3]): 6 nM
- Activity (LNCaP [6]): inactive
- RBA [5]: 26%

SMILES: C[n+]1ccc(-c2cc[n+](C)cc2)cc1
- Activity (LNCaP [1]): inactive

SMILES: CC[C@]1(O)CCN2CCc3c([nH]c4ccccc34)[C@](C(=O)OC)(c3cc4c(cc3OC)N(C)[C@@H]3[C@](O)(C(=O)NNC(=O)OCCSSC[C@H](NC(=O)[C@H](CC(=O)O)NC(=O)[C@@H](N)CNC(=O)[C@H](Cc5ccccc5)NC(=O)[C@H](Cc5ccccc5)NC(=O)CCCCCCNC(=O)CC[C@H](NC(=O)N[C@H](CCC(=O)O)C(=O)O)C(=O)O)C(=O)O)[C@@H](O)[C@@]5(CC)C=CCN6CC[C@@]43[C@@H]65)CC1C2 (some centres undefined)
- IC50 (LNCaP [3]): 31 nM
- Activity (LNCaP [6]): inactive
- RBA [5]: 25%
